Measured values as given in ChEMBL document CHEMBL2331506, “Design, synthesis, antiviral and cytostatic evaluation of novel isoxazolidine nucleotide analogues with a carbamoyl linker” (Bioorg Med Chem, 2013).
Activity calls are given as the source filed them. How the calls were made is not given here.

What was measured:
Coxsackievirus B4 = assay: Antiviral activity against Coxsackievirus B4 infected in african green monkey Vero cells assessed as reduction of virus-induced cytopathogenicity at 250 uM; assay type: functional, organism-based
In short: (§1)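 Confluent monolayers (HEL fibroblasts, Vero, or HeLa cells as listed) were infected with 100 CCID50 of virus in the presence of varying compound concentrations. Virus-induced cytopathicity or plaque formation was scored once cytopathicity was complete in untreated infected controls. EC50 was taken as the concentration reducing cytopathogenicity or plaque formation by 50%.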

[1] = test system: Vesicular stomatitis virus; assay: Antiviral activity against Vesicular stomatitis virus infected in human HeLa cells assessed as reduction of virus-induced cytopathogenicity at 250 uM; assay type: functional, organism-based
In short: (§2)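 Confluent cell monolayers were infected with 100 CCID50 of virus while exposed to varying compound concentrations. Cytopathicity was scored once it was complete in untreated infected controls. EC50 was taken as the concentration that reduced virus-induced cytopathogenicity by 50%.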

Influenza B virus = assay: Antiviral activity against Influenza B virus infected in dog MDCK cells assessed as reduction of virus-induced cytopathogenicity at 250 uM; assay type: functional, organism-based; in short: as §2
Punta Toro virus = assay: Antiviral activity against Punta Toro virus infected in african green monkey Vero cells assessed as reduction of virus-induced cytopathogenicity at 250 uM; assay type: functional, organism-based; in short: as §1
Human alphaherpesvirus 1 [2] = assay: Antiviral activity against Herpes simplex virus 1 KOS infected in human HEL cells assessed as reduction of virus-induced cytopathogenicity at 250 uM; assay type: functional, organism-based; in short: as §1
Vero = assay: Cytotoxicity against african green monkey Vero cells assessed as alteration of cell morphology up to 100 uM by microscopic analysis; assay type: cell-based; details: chlorocebus sabaeus
In short: (§3)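 Uninfected host-cell cultures were exposed to compound and examined by microscopy. Cytotoxicity was expressed as the minimum cytotoxic concentration (MCC) causing a microscopically detectable alteration of normal cell morphology.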

Felid alphaherpesvirus 1 = assay: Antiviral activity against Feline herpes virus infected in cat CRFK cells assessed as reduction of virus-induced cytopathogenicity at 250 uM; assay type: functional, organism-based
[3] = Cytotoxicity against cat CRFK cells assessed as alteration of cell morphology up to 100 uM by microscopic analysis; assay type: cell-based, Felis catus; in short: as §3
Feline coronavirus = assay: Antiviral activity against Feline coronavirus infected in cat CRFK cells assessed as reduction of virus-induced cytopathogenicity at 250 uM; assay type: functional, organism-based
[4] = test system: Mammalian orthoreovirus 1; assay: Antiviral activity against Reovirus 1 infected in african green monkey Vero cells assessed as reduction of virus-induced cytopathogenicity at 250 uM; assay type: functional, organism-based; in short: as §1
[5] = test system: Vesicular stomatitis virus; assay: Antiviral activity against Vesicular stomatitis virus infected in human HEL cells assessed as reduction of virus-induced cytopathogenicity at 250 uM; assay type: functional, organism-based; in short: as §2
[6] = test system: Human immunodeficiency virus 1; assay: Antiviral activity against Human immunodeficiency virus 1 3B infected in human CEM cells assessed as reduction of virus-induced giant cell formation at 250 uM after 4 to 5 days; assay type: functional, organism-based; details: CCRF-CEM
In short: (§4)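 CEM cells at 3 × 10^5 cells/mL were infected with HIV at 100 CCID50 per mL in the presence of compound dilutions. They were held 4–5 days at 37 °C in humidified CO2. Syncytium (giant cell) formation was scored microscopically, and EC50 was taken as the concentration inhibiting giant cell formation by 50%.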

Human respirovirus 3 = assay: Antiviral activity against Parainfluenza virus 3 infected in african green monkey Vero cells assessed as reduction of virus-induced cytopathogenicity at 250 uM; assay type: functional, organism-based; in short: as §1
MDCK = assay: Cytotoxicity against dog MDCK cells assessed as alteration of cell morphology up to 100 uM by microscopic analysis; assay type: cell-based, Canis lupus familiaris; in short: as §3
Influenza A virus [7] = assay: Antiviral activity against Influenza A virus H1N1 infected in dog MDCK cells assessed as reduction of virus-induced cytopathogenicity at 250 uM; assay type: functional, organism-based; in short: as §2
[8] = test system: Human immunodeficiency virus 2; assay: Antiviral activity against Human immunodeficiency virus 2 ROD infected in human CEM cells assessed as reduction of virus-induced giant cell formation at 250 uM after 4 to 5 days; assay type: functional, organism-based; details: CCRF-CEM; in short: as §4
Human alphaherpesvirus 1 [9] = assay: Antiviral activity against thymidine kinase-deficient, ACV-resistant Herpes simplex virus 1 KOS infected in human HEL cells assessed as reduction of virus-induced cytopathogenicity at 250 uM; assay type: functional, organism-based; in short: as §2
HEL = assay: Cytotoxicity against human HEL cells assessed as alteration of cell morphology up to 100 uM by microscopic analysis; assay type: cell-based; in short: as §3
Sindbis virus = assay: Antiviral activity against Sindbis virus infected in african green monkey Vero cells assessed as reduction of virus-induced cytopathogenicity at 250 uM; assay type: functional, organism-based; in short: as §1
Influenza A virus [10] = assay: Antiviral activity against Influenza A virus H3N2 infected in dog MDCK cells assessed as reduction of virus-induced cytopathogenicity at 250 uM; assay type: functional, organism-based; in short: as §2
[11] = test system: Respiratory syncytial virus; assay: Antiviral activity against Respiratory syncytial virus long infected in human HeLa cells assessed as reduction of virus-induced cytopathogenicity at 250 uM; assay type: functional, organism-based; in short: as §1
Human alphaherpesvirus 2 = assay: Antiviral activity against Herpes simplex virus 2 G infected in human HEL cells assessed as reduction of virus-induced cytopathogenicity at 250 uM; assay type: functional, organism-based; details: strain G; in short: as §1
HeLa = assay: Cytotoxicity against human HeLa cells assessed as alteration of cell morphology up to 100 uM by microscopic analysis; assay type: cell-based; in short: as §3

Structure (SMILES)	inhibition (Coxsackievirus B4)	inhibition [1]	inhibition (Influenza B virus)	inhibition (Punta Toro virus)	inhibition (Human alphaherpesvirus 1 [2])	Activity (Vero)	inhibition (Felid alphaherpesvirus 1)	Activity [3]	inhibition (Feline coronavirus)	inhibition [4]	inhibition [5]	inhibition [6]	inhibition (Human respirovirus 3)	Activity (MDCK)	inhibition (Influenza A virus [7])	inhibition [8]	inhibition (Human alphaherpesvirus 1 [9])	Activity (HEL)	inhibition (Sindbis virus)	inhibition (Influenza A virus [10])	further results
CCOc1ccc(NC(=O)[C@H]2C[C@@H](P(=O)(OCC)OCC)N(C)O2)cc1 (racemic)	inactive	inactive	inactive	inactive	inactive	Non-toxic	inactive	Non-toxic	inactive	inactive	inactive	inactive	inactive	Non-toxic	inactive	inactive	inactive	Non-toxic	inactive	inactive	inhibition [11]: inactive; inhibition (Human alphaherpesvirus 2): inactive; Activity (HeLa): Non-toxic
CCOP(=O)(OCC)[C@@H]1C[C@H](C(=O)Nc2cc(OC)c(OC)c(OC)c2)ON1C (racemic)	inactive	inactive	inactive	inactive	inactive	Non-toxic	inactive	Non-toxic	inactive	inactive	inactive	inactive	inactive	Non-toxic	inactive	inactive	inactive	Non-toxic	inactive	inactive	inhibition [11]: inactive; inhibition (Human alphaherpesvirus 2): inactive; Activity (HeLa): Non-toxic
CCOP(=O)(OCC)[C@H]1C[C@H](C(=O)Nc2cccc(C#N)c2)ON1C (racemic)	inactive	inactive	inactive	inactive	inactive	Non-toxic	inactive	Non-toxic	inactive	inactive	inactive	inactive	inactive	Non-toxic	inactive	inactive	inactive	Non-toxic	inactive	inactive	inhibition [11]: inactive; inhibition (Human alphaherpesvirus 2): inactive; Activity (HeLa): Non-toxic
CCOP(=O)(OCC)[C@@H]1C[C@H](C(=O)Nc2cccc(C#N)c2)ON1C (racemic)	inactive	inactive	inactive	inactive	inactive	Non-toxic	inactive	Non-toxic	inactive	inactive	inactive	inactive	inactive	Non-toxic	inactive	inactive	inactive	Non-toxic	inactive	inactive	inhibition [11]: inactive; inhibition (Human alphaherpesvirus 2): inactive; Activity (HeLa): Non-toxic
CCOP(=O)(OCC)[C@H]1C[C@H](C(=O)Nc2ccc(C#N)cc2)ON1C (racemic)	inactive	inactive	inactive	inactive	inactive	Non-toxic	inactive	Non-toxic	inactive	inactive	inactive	inactive	inactive	Non-toxic	inactive	inactive	inactive	Non-toxic	inactive	inactive	inhibition [11]: inactive; inhibition (Human alphaherpesvirus 2): inactive; Activity (HeLa): Non-toxic
CCOP(=O)(OCC)[C@@H]1C[C@H](C(=O)Nc2cccc(C(C)=O)c2)ON1C (racemic)	inactive	inactive	inactive	inactive	inactive	Non-toxic	inactive	Non-toxic	inactive	inactive	inactive	inactive	inactive	Non-toxic	inactive	inactive	inactive	Non-toxic	inactive	inactive	inhibition [11]: inactive; inhibition (Human alphaherpesvirus 2): inactive; Activity (HeLa): Non-toxic
CCOP(=O)(OCC)[C@H]1C[C@H](C(=O)Nc2cccc(C)c2)ON1C (racemic)	inactive	inactive	inactive	inactive	inactive	Non-toxic	inactive	Non-toxic	inactive	inactive	inactive	inactive	inactive	Non-toxic	inactive	inactive	inactive	Non-toxic	inactive	inactive	inhibition [11]: inactive; inhibition (Human alphaherpesvirus 2): inactive; Activity (HeLa): Non-toxic
CCOP(=O)(OCC)[C@H]1C[C@H](C(=O)Nc2cccc(OC)c2)ON1C (racemic)	inactive	inactive	inactive	inactive	inactive	Non-toxic	inactive	Non-toxic	inactive	inactive	inactive	inactive	inactive	Non-toxic	inactive	inactive	inactive	Non-toxic	inactive	inactive	inhibition [11]: inactive; inhibition (Human alphaherpesvirus 2): inactive; Activity (HeLa): Non-toxic
